The source of these data is PMC7847313 (Journal of natural products, 2018).

The structures appear in SMILES notation. Where two headings read alike, the source gives them in different places. *1 amine or outer side, *2 acyl side, *3 side chain or, on linkers, in order; H or OH if unused. Where a SMILES comes first, the peptide text is derived from it. Bridges are numbered along the chain shown (N, C = ends). [ ]: non-standard residue; d: D form. The star is where a group is joined. Ahp(3S,6R)alloIle = CC[C@@H](C)[C@@H](C(=O)[*:2])N1C(=O)[C@@H](N[*:1])CC[C@H]1O; Propanoyl(2R-OMe,3-OSO3H) = CO[C@H](COS(=O)(=O)O)C(=O)*; NMeTyr(3-Br,OMe) = CN[C@@H](Cc1ccc(OC)c(Br)c1)C(=O)O; Cit = NC(=O)NCCC[C@H](N)C(=O)O; Butyryl = CCCC(=O)*

Data set [1] addresses T1, chymotrypsin (Bos taurus, UniProt P00766). The data set is described as follows: Chymotrypsin assay. The data set is classed as biochemical. The procedure, abridged:
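Enzyme (4 units/mL, in cold 1 mM HCl) and BTEE (1.18 mM) in 80 mM Tris-HCl, pH 7.8, made fresh. BTEE, buffer, CaCl2 and test compound (MeOH dilution series; MeOH blank) were equilibrated at 25 °C, then enzyme added last. A256 followed continuously: 3 min uninhibited, 30 s intervals with inhibitor. Activity in BTEE units/mL; IC50 by nonlinear regression.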

The conditions of data set [2]: cited from earlier work.
In data set [3] the test system is Vibrio cholerae secreted serine protease activity. The settings on record: as low as in cultures of T2S mutants, averaged; cited from earlier work.
Data set [4] deals with neuro-2a neuroblastoma cells. Particulars: read-out: IC50 neuro-2a neuroblastoma cells; cited from earlier work.
In data set [5] the target is T1, chymotrypsin. Particulars: cited from earlier work.
The test system of data set [6] is NCI-H460 lung cancer cells. Particulars: cited from earlier work.

For `CC[C@@H](C)[C@H]1C(=O)N(C)[C@@H](Cc2ccc(OC)c(Br)c2)C(=O)N[C@@H]([C@@H](C)CC)C(=O)O[C@H](C)[C@H](NC(=O)[C@H](NC(=O)[C@H](O)COS(=O)(=O)O)C(C)C)C(=O)N[C@@H](CCCCN)C(=O)N[C@H]2CC[C@@H](O)N1C2=O` [Jizanpeptin A (1), Jizanpeptin A], the IC50 against chymotrypsin [1] is greater than 10 µM.

As to `CC[C@@H](C)[C@H]1C(=O)N(C)[C@@H](Cc2ccc(OC)c(Br)c2)C(=O)N[C@@H]([C@@H](C)CC)C(=O)O[C@H](C)[C@H](NC(=O)[C@H](NC(=O)[C@@H](COS(=O)(=O)O)OC)C(C)C)C(=O)N[C@@H](CCCCN)C(=O)N[C@H]2CC[C@@H](O)N1C2=O` [Jizanpeptin B (2), Jizanpeptin B], on chymotrypsin [1], the IC50 was greater than 10 µM.

In the case of `CC[C@@H](C)[C@H]1C(=O)N(C)[C@@H](Cc2ccc(OC)c(Br)c2)C(=O)N[C@@H]([C@@H](C)CC)C(=O)O[C@H](C)[C@H](NC(=O)[C@@H](NC(=O)[C@@H](COS(=O)(=O)O)OC)C(C)C)C(=O)N[C@@H](CCCCN)C(=O)N[C@H]2CC[C@@H](O)N1C2=O` [Jizanpeptin C (3), Jizanpeptin C], the “efficacy as a chymotrypsin inhibitor” value at chymotrypsin [1] (standardized assay conditions, up to 10 μM) is reported as “full efficacy”.

In the case of `CC[C@@H](C)[C@H]1C(=O)N(C)[C@@H](Cc2ccc(OC)c(Br)c2)C(=O)N[C@@H]([C@@H](C)CC)C(=O)O[C@H](C)[C@H](NC(=O)[C@@H](NC(=O)[C@@H](COS(=O)(=O)O)OC)[C@@H](C)CC)C(=O)N[C@@H](CCCCN)C(=O)N[C@H]2CC[C@@H](O)N1C2=O` [Jizanpeptin D (4), Jizanpeptin D] ({Propanoyl(2R-OMe,3-OSO3H)}-ITK[Ahp(3S,6R)alloIle][NMeTyr(3-Br,OMe)]I; ester 2-C), the IC50 against chymotrypsin [1] is greater than 10 µM.

As for `CC[C@@H](C)[C@H]1C(=O)N(C)[C@@H](Cc2ccc(OC)c(Br)c2)C(=O)N[C@@H]([C@@H](C)CC)C(=O)O[C@H](C)[C@H](NC(=O)[C@H](NC(=O)[C@@H](COS(=O)(=O)O)OC)C(C)C)C(=O)N[C@@H](CCCNC(=N)N)C(=O)N[C@H]2CC[C@@H](O)N1C2=O` [Jizanpeptin E (5), Jizanpeptin E], the IC50 on chymotrypsin [1] was greater than 10 µM.

Regarding `C/C=C1/NC(=O)C(NC(=O)C(NC(=O)C(CO)OC)C(C)C)C(C)OC(=O)C(C(C)C)NC(=O)C(Cc2ccccc2)N(C)C(=O)C(Cc2ccccc2)N2C(=O)C(CCC2O)NC1=O` (stereo not drawn) [dolastatin 13], the “cytotoxicity” value in data set [2] (terminal Gac) was “nanomolar cytotoxicity”.

`CC(=O)N[C@@H](CC(C)C)C(=O)N[C@@H](CC(C)C)C(=O)N[C@H](C=O)CCCNC(=N)N` [leupeptin]: the “reduction in fluorescence, positive control” value in data set [3] is 93%.

With `C/C=C1\NC(=O)[C@@H](NC(=O)[C@H](CCc2ccc(O)cc2)NC(=O)[C@H](C)NC(=O)[C@H](O)COS(=O)(=O)O)[C@@H](C)OC(=O)[C@H](C(C)C)NC(=O)[C@H](Cc2ccc(O)cc2)N(C)C(=O)[C@H](Cc2ccccc2)N2C(=O)[C@H](CC[C@H]2O)NC1=O` [lyngbyastatin 4], the “cytotoxicity” value in data set [2] (terminal Gac-sulfate) is “no cytotoxicity”.

With `CCCC(=O)N[C@H](CCC(N)=O)C(=O)N[C@@H]1C(=O)N[C@@H](CCCNC(N)=O)C(=O)N[C@H]2CC[C@@H](O)N(C2=O)[C@@H]([C@H](C)CC)C(=O)N(C)[C@@H](Cc2ccc(OC)c(Br)c2)C(=O)N[C@@H](C(C)C)C(=O)O[C@@H]1C` [symplocamide A] (Butyryl-[dQ]T[Cit][Ahp(3S,6R)alloIle][NMeTyr(3-Br,OMe)]V; ester 2-C), the IC50 in data set [4] was 0.029 µM; in data set [6] (read-out: IC50 NCI-H460 lung cancer cells) it was 0.04 µM. In addition, at chymotrypsin [5], the “selectivity chymotrypsin over trypsin” value was “greater selectivity for chymotrypsin over trypsin”. Also, the “cytotoxicity to NCI-H460 lung cancer cells” value in data set [6] is listed as “remarkably cytotoxic”.

A word on the IC50: it is the midpoint of a concentration-inhibition curve.
